Broadly, the CLint scaled is the rate of metabolic loss divided by the concentration.

In data set [1] the test system is CYP1A2. Put plainly: Induction of CYP1A2 mRNA expression in rat hepatic microsomes at 30 mg/kg, po QD for 7 days relative to control. Type of data set: ADME, organism-based, Liver. The following applies: read-out: FC. In outline: (§1)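 Male rats dosed orally once daily for 7 days. Hepatic mRNA measured by Taqman and expressed as fold induction versus control animals.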

The test system of data set [2] is CYP1A1. The data set is described as follows: Induction of CYP1A1 mRNA expression in rat hepatic microsomes at 30 mg/kg, po QD for 7 days relative to control. It counts as ADME, organism-based, Liver. The following applies: read-out: FC. In outline: as §1
In data set [3] the test system is CYP1A2. Put plainly: (§2) Induction of CYP1A2 mRNA expression in rat hepatocytes at 10 uM by Taqman analysis relative to control. It counts as ADME, cell-based, Hepatocyte. The following applies: read-out: FC. On the technique in general: Real-time PCR tracks product formation cycle by cycle.
Data set [4] has as its system CYP1A1. Put plainly: Induction of CYP1A1 mRNA expression in rat hepatocytes at 10 uM by Taqman analysis relative to control. The following applies: read-out: FC. Type of data set: ADME, cell-based, Hepatocyte.
Data set [5] has as its system Rattus norvegicus. Put plainly: Induction of CYP1A2 gene expression in rat hepatic microsomes at 30 to 300 mg/kg, po QD for 7 days. Type of data set: ADME, organism-based, Liver. The conditions noted are these: 168 h. In a few lines: (§3)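 Rats dosed orally once daily for 7 days at 30–300 mg/kg/day, depending on compound. Hepatic AhR-panel gene mRNA (Cyp1a, Nqo1, Ephx1) measured and expressed as fold induction versus control animals.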

Data set [6] has as its system CYP1A1. The data set is described as follows: Induction of CYP1A1 gene expression in rat hepatic microsomes at 30 to 300 mg/kg, po QD for 7 days. It counts as ADME, organism-based, Liver. The conditions noted are these: read-out: FC. In outline: (§4)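 Rats received oral doses daily for 7 days: 30 and 100 mg/kg, or 30, 100 and 300 mg/kg, depending on compound. Hepatic CYP1A1 mRNA was expressed as fold induction versus control animals.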

Data set [7] relates to Rattus norvegicus. The data set is described as follows: Induction of Nqo1 gene expression in rat hepatic microsomes at 30 to 300 mg/kg, po QD for 7 days. Type of data set: organism-based, Liver. The conditions noted are these: 168 h. In outline:
as §3

Data set [8] relates to Rattus norvegicus. Put plainly: Induction of Ephx1 gene expression in rat hepatic microsomes at 30 to 300 mg/kg, po QD for 7 days. The conditions noted are these: 168 h. It counts as organism-based, Liver. In outline:
as §3

For data set [9], the system named is Rattus norvegicus. The data set is described as follows: Induction of CYP1A2 gene expression in po dosed rat hepatic microsomes administered po QD for 7 days. It counts as ADME, organism-based, Liver. The conditions noted are these: 168 h. In a few lines:
as §3

In data set [10] the test system is Rattus norvegicus. Put plainly: Induction of CYP1A1 gene expression in po dosed rat hepatic microsomes administered po QD for 7 days. The conditions noted are these: 168 h. Type of data set: ADME, organism-based, Liver. In outline:
as §4

Data set [11] relates to Rattus norvegicus. Put plainly: Induction of Nqo1 gene expression in po dosed rat hepatic microsomes administered po QD for 7 days. Type of data set: organism-based, Liver. The following applies: 168 h. In a few lines:
as §3

The subject of data set [12] is Rattus norvegicus. Put plainly: Induction of Ephx1 gene expression in po dosed rat hepatic microsomes administered po QD for 7 days. It counts as organism-based, Liver. The following applies: 168 h. In outline:
as §3

Data set [13] deals with CYP1A2. The data set is described as follows: Induction of CYP1A2 mRNA expression in rat hepatic microsomes at 20 mg/kg, po QD for 4 days relative to control. It counts as ADME, organism-based, Liver. The following applies: hepatic microsomes, read-out: FC. In outline:
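Male CD rats (226–325 g), n = 3, given test compound by oral gavage once daily for 4 days. Vehicle was 1% w/v methylcellulose aqueous suspension (3–6 mg/mL, 5 mL/kg); target dose 15–30 mg/kg. Liver from the left lateral lobe was put in RNALater, then TRIzol extraction and cDNA conversion; Cyp1a analysed on low-density arrays.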

Data set [14] has as its system CYP1A1. Put plainly: Induction of CYP1A1 mRNA expression in rat hepatic microsomes at 20 mg/kg, po QD for 4 days relative to control. Type of data set: ADME, organism-based, Liver. The following applies: hepatic microsomes, read-out: FC. In outline:
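Male CD rats, n = 3, received the compound once daily by oral gavage for 4 days in 1% methylcellulose suspension at 5 mL/kg. At necropsy a left lateral liver lobe section was stored in RNALater on ice. Tissue was TRIzol-homogenized, RNA purified, DNased and converted to cDNA. Cyp1a1 was read on low density arrays and expressed relative to control.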

The next data set relates to Hepatocyte. The description is as §2. Type of data set: ADME, cell-based. The following applies: 10 µM.
Data set [15] concerns the target T1, CYP1A2 (Homo sapiens, UniProt P05177).
T1 sequence (P05177 whole entry): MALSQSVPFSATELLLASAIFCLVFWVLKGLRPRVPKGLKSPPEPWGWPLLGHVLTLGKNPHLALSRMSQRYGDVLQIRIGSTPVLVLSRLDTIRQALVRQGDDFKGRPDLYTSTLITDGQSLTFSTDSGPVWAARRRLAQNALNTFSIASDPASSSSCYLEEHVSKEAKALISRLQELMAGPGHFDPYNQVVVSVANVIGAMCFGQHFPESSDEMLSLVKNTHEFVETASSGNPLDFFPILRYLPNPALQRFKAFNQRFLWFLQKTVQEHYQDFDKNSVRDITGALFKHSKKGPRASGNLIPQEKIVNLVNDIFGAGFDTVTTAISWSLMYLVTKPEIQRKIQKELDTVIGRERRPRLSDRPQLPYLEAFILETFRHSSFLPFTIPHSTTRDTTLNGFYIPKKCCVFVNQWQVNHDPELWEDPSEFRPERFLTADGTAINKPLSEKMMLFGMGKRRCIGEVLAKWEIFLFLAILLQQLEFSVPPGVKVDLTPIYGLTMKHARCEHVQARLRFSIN
Put plainly: Induction of CYP1A2-mediated 7-ethoxyresorufin O-deethylase activity in human hepatocytes at 5 uM after 10 mins by fluorescence assay relative to control. Type of data set: ADME, cell-based, Hepatocyte. The conditions noted are these: probe 7-ethoxyresorufin, read-out: FC. In a few lines:
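Human hepatocytes were treated for 48 h (re-dosed at 24 h), washed, then incubated with 0.5 μM ethoxyresorufin in serum-free medium for 10 min at 37 °C. Resorufin fluorescence read at Ex 530/Em 590 nm. Rate in fluorescence units/min expressed as fold over solvent control.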

Data set [16] deals with CYP1A2. Put plainly: Induction of CYP1A2 mRNA expression in human hepatocytes at 10 uM relative to control. Type of data set: ADME, cell-based, Hepatocyte. The conditions noted are these: read-out: FC.
Data set [17] relates to Cynomolgus monkey. Put plainly: Induction of CYP1A2 gene expression in cynomolgus monkey liver at 30 mg/kg, po QD for 7 days by Taqman analysis. The following applies: in vivo, 168 h. Type of data set: ADME, organism-based, Macaca fascicularis. In a few lines:
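Cynomolgus monkeys dosed orally at 30 mg/kg daily for 7 days. Liver CYP1A2 mRNA measured by Taqman analysis in treated animals versus vehicle-control animals.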

The test system of data set [18] is Cynomolgus monkey. The data set is described as follows: Induction of CYP1A1 gene expression in cynomolgus monkey liver at 30 mg/kg, po QD for 7 days by Taqman analysis. Type of data set: ADME, organism-based, Macaca fascicularis. The conditions noted are these: in vivo, 168 h. In outline:
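Cynomolgus monkeys were dosed orally at 30 mg/kg daily. Hepatic CYP1A1 mRNA from treated livers was measured by Taqman and compared with vehicle-control animals.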

A short description of data set [19]: Intrinsic clearance in cynomolgus monkey liver microsomes by LC-MS/MS analysis. It counts as ADME, Macaca fascicularis. In a few lines:
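Liver microsomes were prepared from control and treated cynomolgus monkeys by differential centrifugation (10 000g, then 105 000g). Compound incubated at 37 °C in 50 mM potassium phosphate pH 7.4 with an NADPH-generating system. Samples taken at 0–30 min, quenched with solvent containing internal standard, and analysed by LC–MS/MS to derive intrinsic clearance.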

The subject of data set [20] is Rattus norvegicus. Put plainly: Induction of Nqo1 gene expression in rat hepatic microsomes at 30 to 100 mg/kg, po QD for 7 days. Type of data set: organism-based, Liver. The conditions noted are these: 168 h.
Data set [21] has as its system Rattus norvegicus. Put plainly: Induction of CYP1A2 gene expression in rat hepatic microsomes at 30 to 100 mg/kg, po QD for 7 days. Type of data set: ADME, organism-based, Liver. The following applies: 168 h.
The test system of data set [22] is CYP1A1. The data set is described as follows: Induction of CYP1A1 gene expression in rat hepatic microsomes at 30 to 100 mg/kg, po QD for 7 days. Type of data set: ADME, organism-based, Liver. The conditions noted are these: read-out: FC.
The subject of data set [23] is Rattus norvegicus. Put plainly: Induction of Ephx1 gene expression in rat hepatic microsomes at 30 to 100 mg/kg, po QD for 7 days. Type of data set: organism-based, Liver. The following applies: 168 h.

For the compound `CC(C)Oc1ccc(-c2nc(-c3ccc4c(c3)CCN(CCCC(=O)O)CC4)no2)cc1C#N`, the fold induction at 168 h in the data set with CYP1A2 [1] came out at 2; in the data set with CYP1A1 [2] it was 210; with CYP1A1 [6], 10000. Besides, the fold induction at 10 µM with CYP1A2 [3] amounted to 2; in the data set on CYP1A1 [4], 3. The Activity entry with Rattus norvegicus [5] is given as “Toxic”; in the data set with Rattus norvegicus [7], “Toxic”; in the data set on Rattus norvegicus [8], “Toxic”; in the data set with Rattus norvegicus [9] it was “Dose-dependent effect”; with Rattus norvegicus [10], “Dose-dependent effect”; in the data set with Rattus norvegicus [11] it was “Dose-dependent effect”. Besides, in the data set with Rattus norvegicus [12], the Activity result is listed as “Dose-dependent effect”.

With `CC(C)Oc1ncc(-c2nc(-c3cccc4c3OCCNC4CCCC(=O)O)no2)cc1Cl` (stereo in doubt; 6), the fold induction at 96 h with CYP1A2 [13] and in the data set with CYP1A1 [14] was 2 throughout. Also, the “fold change (FC)” value in the data set with Hepatocyte is recorded as 19. In addition, in the data set with CYP1A1 [4], the fold induction at 10 µM is 43.

`CC(C)Oc1ccc(-c2nc(-c3cccc4c3cnn4CCC(=O)O)no2)cc1Cl`: the fold induction at 10 min, 5 µM on CYP1A2 [15] worked out at 7.7. In addition, the fold induction at 10 µM with CYP1A2 [16] was 45; in the data set with CYP1A2 [3], less than 1; in the data set on CYP1A1 [4], less than 1. Moreover, the fold induction at 168 h in the data set on CYP1A2 [1] came to 2; with CYP1A1 [2], 35; in the data set on CYP1A1 [22] it was 10000. The Activity entry with Cynomolgus monkey [17] is listed as “Toxic”; with Cynomolgus monkey [18], “Toxic”; in the data set with Rattus norvegicus [20], “Toxic”; with Rattus norvegicus [21], “Toxic”; in the data set on Rattus norvegicus [23] it was “Toxic”; in the data set with Rattus norvegicus [9], “Dose-dependent effect”. The Activity entry in the data set on Rattus norvegicus [10], in the data set on Rattus norvegicus [11] and in the data set on Rattus norvegicus [12] was “Dose-dependent effect” throughout. Also, in data set [19], the CLint scaled was found to be 11 mL/min/g.

For the origin of these results see ChEMBL document CHEMBL3627702, “Navigating CYP1A Induction and Arylhydrocarbon Receptor Agonism in Drug Discovery. A Case History with S1P1 Agonists” (J Med Chem, 2015).
